Data published in ChEMBL document CHEMBL4385668, “Synthesis and in vitro anticancer activity of new gemcitabine-nucleoside analogue dimers containing methyltriazole or ester-methyltriazole linker” (Bioorg Med Chem Lett, 2019).

Columns and labels:
HeLa = assay: Cytotoxicity in human HeLa cells assessed as reduction in cell viability incubated for 72 hrs by SRB assay; format: functional, cell-based
In short: (§1)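 SRB assay of cell viability in human cancer lines (HeLa, KB, A549, U87, HepG2) and normal dermal fibroblasts (HDF). IC50 values are […] of three independent experiments.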

KB = assay: Cytotoxicity in human KB cells assessed as reduction in cell viability incubated for 72 hrs by SRB assay; format: functional, cell-based; in short: as §1
A549 = assay: Cytotoxicity in human A549 cells assessed as reduction in cell viability incubated for 72 hrs by SRB assay; format: functional, cell-based; conditions: A549, 72 h; in short: as §1
U-87 MG = assay: Cytotoxicity in human U87 cells assessed as reduction in cell viability incubated for 72 hrs by SRB assay; format: functional, cell-based, U-87MG ATCC; in short: as §1
HepG2 = assay: Cytotoxicity in human HepG2 cells assessed as reduction in cell viability incubated for 72 hrs by SRB assay; format: functional, cell-based; conditions: HepG2, 72 h; in short: as §1
NHDF = assay: Cytotoxicity in human NHDF cells assessed as reduction in cell viability incubated for 72 hrs by SRB assay; format: cell-based; in short: as §1
[1] = Selectivity index, ratio of IC50 for cytotoxicity in human NHDF cells to IC50 for cytotoxicity in human HeLa cells
In short: (§2)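 Selectivity index is the IC50 in normal HDF fibroblasts divided by the IC50 in the given cancer line.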

[2] = Selectivity index, ratio of IC50 for cytotoxicity in human NHDF cells to IC50 for cytotoxicity in human KB cells; in short: as §2
[3] = Selectivity index, ratio of IC50 for cytotoxicity in human NHDF cells to IC50 for cytotoxicity in human A549 cells; in short: as §2
[4] = Selectivity index, ratio of IC50 for cytotoxicity in human NHDF cells to IC50 for cytotoxicity in human U87 cells; in short: as §2
[5] = Selectivity index, ratio of IC50 for cytotoxicity in human NHDF cells to IC50 for cytotoxicity in human HepG2 cells; in short: as §2
[6] = Drug level in human HeLa cells treated with 1-(3'-Deoxythymidin-3'-yl)-4-[methyloxycarbonyl-(2'-deoxy-2',2'-difluorocytidin-4N-yl)]-1H-1,2,3-triazole assessed as compound release incubated for 12 hrs by HPLC/MS method; format: ADME, cell-based
In short: (§3)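 HeLa cells were incubated with the dimer at 37 °C for 12 h. Cell lysate was analysed by HPLC/MS for released gemcitabine, the deamination product dFdU and the thymidine-triazole fragment. A separately synthesized sample of the thymidine-triazole fragment was used as the reference.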

[7] = Drug metabolism in human HeLa cells assessed as gemcitabine release incubated for 12 hrs by HPLC/MS method; format: ADME, cell-based; in short: as §3
[8] = Drug metabolism in human HeLa cells assessed as 2',2'-difluoro-2'-deoxyuridine release incubated for 12 hrs by HPLC/MS method; format: ADME, cell-based; in short: as §3

SMILES | IC50 (HeLa) [µM] | IC50 (KB) [µM] | IC50 (A549) [µM] | IC50 (U-87 MG) [µM] | IC50 (HepG2) [µM] | IC50 (NHDF) [µM] | Ratio IC50 [1] | Ratio IC50 [2] | Ratio IC50 [3] | Ratio IC50 [4] | Ratio IC50 [5] | Drug uptake [6] | Drug metabolism [7] | Drug metabolism [8]
CC(C)(C)OC(=O)O[C@@H]1[C@@H](Cn2cc(COC(=O)Nc3ccn([C@@H]4O[C@H](CO)[C@@H](O)C4(F)F)c(=O)n3)nn2)O[C@@H](n2ccc(N)nc2=O)C1(F)F | 2.01 | 2.12 | 2.17 | 2.21 | 2.34 | 8.81 | 4.38 | 4.16 | 4.06 | 3.99 | 3.77 | – | – | –
Cc1cn([C@H]2C[C@H](N=[N+]=[N-])[C@@H](CO)O2)c(=O)[nH]c1=O [ZIDOVUDINE] | 10.8 | 9.77 | 11.9 | 11.9 | 13 | 14.4 | 1.34 | 1.48 | 1.22 | 1.21 | 1.11 | – | – | –
CC(C)(C)OC(=O)O[C@@H]1[C@@H](Cn2cc(CNc3ccn([C@@H]4O[C@H](CO)[C@@H](O)C4(F)F)c(=O)n3)nn2)O[C@@H](n2ccc(N)nc2=O)C1(F)F | 4.11 | 4.09 | 4.23 | 4.54 | 5.19 | 10.9 | 2.65 | 2.67 | 2.58 | 2.4 | 2.1 | – | – | –
Nc1ccn([C@@H]2O[C@H](CO)[C@@H](O)[C@@H]2O)c(=O)n1 [CYTARABINE] | – | – | 3.47 | 2.88 | – | 4.99 | 1.41 | 1.23 | 1.44 | 1.73 | 1.75 | – | – | –
O=C(Nc1ccn([C@@H]2O[C@H](Cn3cc(CNc4ccn([C@@H]5O[C@H](CO)[C@@H](O)C5(F)F)c(=O)n4)nn3)[C@@H](O)C2(F)F)c(=O)n1)OCc1ccccc1 | 4.23 | 4.14 | 4.31 | 4.45 | 4.64 | 10.1 | 2.39 | 2.44 | 2.34 | 2.27 | 2.18 | – | – | –
Cc1cn([C@H]2C[C@H](O)[C@@H](Cn3cc(CNc4ccn([C@@H]5O[C@H](CO)[C@@H](O)C5(F)F)c(=O)n4)nn3)O2)c(=O)[nH]c1=O | 129 | 131 | 126 | 128 | 130 | 152 | – | – | – | – | – | – | – | –
Cc1cn([C@H]2C[C@H](OC(=O)OC(C)(C)C)[C@@H](Cn3cc(CNc4ccn([C@@H]5O[C@H](CO)[C@@H](O)C5(F)F)c(=O)n4)nn3)O2)c(=O)[nH]c1=O | 6.3 | 7.07 | 6.07 | 6.97 | 6.34 | 14.2 | – | – | – | – | – | – | – | –
Cc1cn([C@H]2C[C@H](n3cc(CO)nn3)[C@@H](CO)O2)c(=O)[nH]c1=O | – | – | – | – | – | – | – | – | – | – | – | Active | – | –
Cc1cn([C@H]2C[C@H](O)[C@@H](Cn3cc(COC(=O)Nc4ccn([C@@H]5O[C@H](CO)[C@@H](O)C5(F)F)c(=O)n4)nn3)O2)c(=O)[nH]c1=O | 13.5 | 13.1 | 13.4 | 13.5 | 14.6 | 16.9 | – | – | – | – | – | – | – | –
Nc1ccn([C@@H]2O[C@H](Cn3cc(CNc4ccn([C@@H]5O[C@H](CO)[C@@H](O)C5(F)F)c(=O)n4)nn3)[C@@H](O)C2(F)F)c(=O)n1 | 16.2 | 15.9 | 16.1 | 16.5 | 15.1 | 29.3 | – | – | – | – | – | – | – | –
O=C(Nc1ccn([C@@H]2O[C@H](CO)[C@@H](O)C2(F)F)c(=O)n1)OCc1cn(C[C@H]2O[C@@H](n3cc(F)c(=O)[nH]c3=O)C[C@@H]2O)nn1 | 6.7 | 6.52 | 8.01 | 7.56 | 7.66 | 10.2 | – | – | – | – | – | – | – | –
O=C(Nc1ccn([C@@H]2O[C@H](CO)[C@@H](O)C2(F)F)c(=O)n1)OCc1cn(C[C@H]2O[C@@H](n3ccc(NC(=O)OCc4ccccc4)nc3=O)C(F)(F)[C@@H]2O)nn1 | 1.98 | 2.01 | 2.11 | 2.14 | 2.21 | 8.12 | 4.1 | 4.04 | 3.85 | 3.79 | 3.67 | – | – | –
Cc1cn([C@H]2C[C@H](n3cc(CNc4ccn([C@@H]5O[C@H](CO)[C@@H](O)C5(F)F)c(=O)n4)nn3)[C@@H](CO)O2)c(=O)[nH]c1=O | 10.9 | 12.2 | 10.6 | 10.8 | 12.2 | 17.8 | – | – | – | – | – | – | Metabolite_Detected | Metabolite_Notdetected
O=c1[nH]c(=O)n([C@H]2C[C@H](O)[C@@H](CO)O2)cc1F [FLOXURIDINE] | – | – | 5.91 | 6.14 | – | 13.1 | 2.01 | 1.5 | 2.21 | 2.13 | 1.47 | – | – | –
O=C(Nc1ccn([C@@H]2O[C@H](Cn3cc(CNc4ccn([C@@H]5O[C@H](CO)[C@@H](O)C5(F)F)c(=O)n4)nn3)[C@@H](OC(=O)c3ccccc3)C2(F)F)c(=O)n1)c1ccccc1 | 5.41 | 5.34 | 6.01 | 5.5 | 5.82 | 14.2 | – | – | – | – | – | – | – | –
Nc1ccn([C@@H]2O[C@H](CO)[C@@H](O)C2(F)F)c(=O)n1 [GEMCITABINE] | 9.42 | 8.21 | 5.05 | 5.21 | 4.9 | 19.4 | 2.07 | 2.37 | 3.85 | 3.73 | 3.97 | Active | – | –
Cc1cn([C@H]2C[C@H](OC(=O)OC(C)(C)C)[C@@H](Cn3cc(COC(=O)Nc4ccn([C@@H]5O[C@H](CO)[C@@H](O)C5(F)F)c(=O)n4)nn3)O2)c(=O)[nH]c1=O | 9.65 | 10.7 | 8.5 | 9.68 | 11.1 | 15 | – | – | – | – | – | – | – | –
CC(C)(C)OC(=O)O[C@@H]1[C@@H](Cn2cc(COC(=O)Nc3ccn([C@@H]4O[C@H](CO)[C@@H](O)C4(F)F)c(=O)n3)nn2)O[C@@H](n2ccc(NC(=O)OCc3ccccc3)nc2=O)C1(F)F | 0.97 | 0.95 | 0.83 | 1.09 | 1.01 | 4.69 | 4.83 | 4.94 | 5.65 | 4.3 | 4.64 | – | – | –
CC(C)(C)OC(=O)O[C@@H]1[C@@H](Cn2cc(CNc3ccn([C@@H]4O[C@H](CO)[C@@H](O)C4(F)F)c(=O)n3)nn2)O[C@@H](n2ccc(NC(=O)OCc3ccccc3)nc2=O)C1(F)F | 3.12 | 3.09 | 3.24 | 3.81 | 3.93 | 8.12 | 2.6 | 2.63 | 2.51 | 2.13 | 2.07 | – | – | –
Nc1ccn([C@@H]2O[C@H](Cn3cc(COC(=O)Nc4ccn([C@@H]5O[C@H](CO)[C@@H](O)C5(F)F)c(=O)n4)nn3)[C@@H](O)C2(F)F)c(=O)n1 | 12.4 | 11.3 | 11.4 | 12.6 | 10.8 | 15.8 | – | – | – | – | – | – | – | –
CC(C)(C)OC(=O)O[C@H]1C[C@H](n2cc(F)c(=O)[nH]c2=O)O[C@@H]1Cn1cc(CNc2ccn([C@@H]3O[C@H](CO)[C@@H](O)C3(F)F)c(=O)n2)nn1 | 4.68 | 4.62 | 5.86 | 4.73 | 5.71 | 13.7 | 2.94 | 2.97 | 2.35 | 2.91 | 2.41 | – | – | –
O=C(Nc1ccn([C@@H]2O[C@H](CO)[C@@H](O)C2(F)F)c(=O)n1)OCc1cn(C[C@H]2O[C@@H](n3ccc(NC(=O)c4ccccc4)nc3=O)C(F)(F)[C@@H]2OC(=O)c2ccccc2)nn1 | 3.22 | 3.13 | 3.32 | 3.41 | 3.51 | 9.12 | 2.83 | 2.91 | 2.75 | 2.67 | 2.6 | – | – | –
O=c1[nH]c(=O)n([C@H]2C[C@H](O)[C@@H](Cn3cc(CNc4ccn([C@@H]5O[C@H](CO)[C@@H](O)C5(F)F)c(=O)n4)nn3)O2)cc1F | 78.9 | 81.5 | 79.3 | 80.3 | 78.9 | 106 | – | – | – | – | – | – | – | –
